{
  "source": "ChEMBL document CHEMBL3272128",
  "about": "“Antileukemic activity of derivatives of 1-phenyl-2,5-dimethyl-3,4-bis(hydroxymethyl)pyrrole bis(N-methylcarbamate)” (J Med Chem, 1977)",
  "key": {"Mus musculus [1]": {"test_system": "Mus musculus", "experiment": "Toxicity in male CDF1 mouse allografted with mouse P388 cells assessed as survivors on day 5 at 12.5 mg/kg, ip using hydroxypropylcellulose suspension", "type": "organism-based", "set-up": "dose 12.5 mg/kg, route intraperitoneal", "conditions": "in vivo", "how_it_was_run": "(§1)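 Male CDF1 mice received an ip inoculation of P388 leukemia ascitic fluid. Dosing was ip in a hydroxypropylcellulose (Flucel) suspension, once daily for nine days, beginning 24 h after tumor implantation. Toxicity was scored as survivors recorded on the fifth day.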"}, "P388 [2]": {"test_system": "P388", "experiment": "Antileukemic activity against mouse P388 cells allografted in male CDF1 mouse assessed as tumor growth inhibition at 12.5 mg/kg, ip using hydroxypropylcellulose suspension total 9 daily doses started 24 hrs after tumor inoculation", "type": "functional", "conditions": "route intraperitoneal", "how_it_was_run": "(§2)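 Male CDF1 mice received P388 ascitic fluid ip, then ip doses in Flucel (hydroxypropylcellulose) suspension, nine daily, beginning 24 h after inoculation. Efficacy was median survival time as % T/C; values > 125 were considered significant.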"}, "P388 [3]": {"test_system": "P388", "experiment": "Antileukemic activity against mouse P388 cells allografted in male CDF1 mouse assessed as change in body weight at 50 mg/kg, ip using hydroxypropylcellulose suspension total 9 daily doses started 24 hrs after tumor inoculation", "type": "functional", "conditions": "route intraperitoneal", "how_it_was_run": "(§3)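 Male CDF1 mice were inoculated ip with P388 ascitic fluid. Compound was given ip as a Flucel (hydroxypropylcellulose) suspension, nine daily doses from 24 h after inoculation. Animal weight difference (T − C, g) was recorded on the fifth day.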"}, "Mus musculus [4]": {"test_system": "Mus musculus", "experiment": "Toxicity in male CDF1 mouse allografted with mouse P388 cells assessed as survivors on day 5 at 25 mg/kg, ip using hydroxypropylcellulose suspension", "type": "organism-based", "set-up": "dose 25 mg/kg, route intraperitoneal", "conditions": "in vivo", "how_it_was_run": "as §1"}, "Mus musculus [5]": {"test_system": "Mus musculus", "experiment": "Toxicity in male CDF1 mouse allografted with mouse P388 cells assessed as survivors on day 5 at 50 mg/kg, ip using hydroxypropylcellulose suspension", "type": "organism-based", "set-up": "dose 50 mg/kg, route intraperitoneal", "conditions": "in vivo", "how_it_was_run": "as §1"}, "P388 [6]": {"test_system": "P388", "experiment": "Antileukemic activity against mouse P388 cells allografted in male CDF1 mouse assessed as tumor growth inhibition at 25 mg/kg, ip using hydroxypropylcellulose suspension total 9 daily doses started 24 hrs after tumor inoculation", "type": "functional", "conditions": "route intraperitoneal", "how_it_was_run": "as §2"}, "P388 [7]": {"test_system": "P388", "experiment": "Antileukemic activity against mouse P388 cells allografted in male CDF1 mouse assessed as change in body weight at 25 mg/kg, ip using hydroxypropylcellulose suspension total 9 daily doses started 24 hrs after tumor inoculation", "type": "functional", "conditions": "route intraperitoneal", "how_it_was_run": "as §3"}, "P388 [8]": {"test_system": "P388", "experiment": "Antileukemic activity against mouse P388 cells allografted in male CDF1 mouse assessed as change in body weight at 12.5 mg/kg, ip using hydroxypropylcellulose suspension total 9 daily doses started 24 hrs after tumor inoculation", "type": "functional", "conditions": "route intraperitoneal", "how_it_was_run": "as §3"}, "P388 [9]": {"test_system": "P388", "experiment": "Antileukemic activity against mouse P388 cells allografted in male CDF1 mouse assessed as tumor growth inhibition at 50 mg/kg, ip using hydroxypropylcellulose suspension total 9 daily doses started 24 hrs after tumor inoculation", "type": "functional", "conditions": "route intraperitoneal", "how_it_was_run": "as §2"}, "Mus musculus [10]": {"test_system": "Mus musculus", "experiment": "Toxicity in male CDF1 mouse allografted with mouse P388 cells assessed as survivors on day 5 at 12.5 mg/kg, ip using saline as vehicle", "type": "organism-based", "set-up": "dose 12.5 mg/kg, route intraperitoneal", "conditions": "in vivo", "how_it_was_run": "(§4)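 P388 leukemia ascitic fluid was implanted ip into male CDF1 mice. Compound was given ip in saline vehicle as nine daily doses, starting 24 h post-inoculation. Survivor counts were taken on day 5.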"}, "P388 [11]": {"test_system": "P388", "experiment": "Antileukemic activity against mouse P388 cells allografted in male CDF1 mouse assessed as change in body weight at 25 mg/kg, ip using saline as vehicle total 9 daily doses started 24 hrs after tumor inoculation", "type": "functional", "conditions": "route intraperitoneal", "how_it_was_run": "(§5)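 In male CDF1 mice bearing ip-inoculated P388 ascitic fluid, drug was given ip in saline vehicle, once daily for nine doses starting 24 h after inoculation. Body weight difference, treated minus control (g), was recorded on day 5.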"}, "P388 [12]": {"test_system": "P388", "experiment": "Antileukemic activity against mouse P388 cells allografted in male CDF1 mouse assessed as change in body weight at 12.5 mg/kg, ip using saline as vehicle total 9 daily doses started 24 hrs after tumor inoculation", "type": "functional", "conditions": "route intraperitoneal", "how_it_was_run": "as §5"}, "P388 [13]": {"test_system": "P388", "experiment": "Antileukemic activity against mouse P388 cells allografted in male CDF1 mouse assessed as tumor growth inhibition at 12.5 mg/kg, ip using saline as vehicle total 9 daily doses started 24 hrs after tumor inoculation", "type": "functional", "conditions": "route intraperitoneal", "how_it_was_run": "(§6)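 P388 ascitic fluid was given ip to male CDF1 mice. Treatment was ip in saline, nine daily doses from 24 h post-inoculation. Median survival time was expressed as % T/C, and % T/C > 125 was considered significant.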"}, "P388 [14]": {"test_system": "P388", "experiment": "Antileukemic activity against mouse P388 cells allografted in male CDF1 mouse assessed as tumor growth inhibition at 25 mg/kg, ip using saline as vehicle total 9 daily doses started 24 hrs after tumor inoculation", "type": "functional", "conditions": "route intraperitoneal", "how_it_was_run": "as §6"}, "Mus musculus [15]": {"test_system": "Mus musculus", "experiment": "Toxicity in male CDF1 mouse allografted with mouse P388 cells assessed as survivors on day 5 at 25 mg/kg, ip using saline as vehicle", "type": "organism-based", "set-up": "dose 25 mg/kg, route intraperitoneal", "conditions": "in vivo", "how_it_was_run": "as §4"}, "P388 [16]": {"test_system": "P388", "experiment": "Antileukemic activity against mouse P388 cells allografted in male CDF1 mouse assessed as change in body weight at 50 mg/kg, ip using saline as vehicle total 9 daily doses started 24 hrs after tumor inoculation", "type": "functional", "conditions": "route intraperitoneal", "how_it_was_run": "as §5"}, "P388 [17]": {"test_system": "P388", "experiment": "Antileukemic activity against mouse P388 cells allografted in male CDF1 mouse assessed as tumor growth inhibition at 50 mg/kg, ip using saline as vehicle total 9 daily doses started 24 hrs after tumor inoculation", "type": "functional", "conditions": "route intraperitoneal", "how_it_was_run": "as §6"}, "Mus musculus [18]": {"test_system": "Mus musculus", "experiment": "Toxicity in male CDF1 mouse allografted with mouse P388 cells assessed as survivors on day 5 at 50 mg/kg, ip using saline as vehicle", "type": "organism-based", "set-up": "dose 50 mg/kg, route intraperitoneal", "conditions": "in vivo", "how_it_was_run": "as §4"}},
  "data": [
    {"smiles": "CNC(=O)OCc1c(COC(=O)NC)c(C)n(-c2ccc(OC)cc2)c1C", "values": [
      {"measurement": "Activity", "setting": "Mus musculus [1]", "result": "Non-toxic"},
      {"measurement": "T/C", "setting": "P388 [2]", "result": 152, "unit": "%"},
      {"measurement": "Activity", "setting": "P388 [3]", "result": -0.5, "unit": "g"},
      {"measurement": "Activity", "setting": "Mus musculus [4]", "result": "Non-toxic"},
      {"measurement": "Activity", "setting": "Mus musculus [5]", "result": "Non-toxic"},
      {"measurement": "T/C", "setting": "P388 [6]", "result": 142, "unit": "%"},
      {"measurement": "Activity", "setting": "P388 [7]", "result": -2.4, "unit": "g"},
      {"measurement": "Activity", "setting": "P388 [8]", "result": -2.6, "unit": "g"},
      {"measurement": "T/C", "setting": "P388 [9]", "result": 171, "unit": "%"}
    ]},
    {"smiles": "CCCCc1ccc(-n2c(C)c(COC(=O)NC)c(COC(=O)NC)c2C)cc1", "values": [
      {"measurement": "Activity", "setting": "Mus musculus [1]", "result": "Non-toxic"},
      {"measurement": "T/C", "setting": "P388 [2]", "result": 190, "unit": "%"},
      {"measurement": "Activity", "setting": "P388 [3]", "result": -4.9, "unit": "g"},
      {"measurement": "Activity", "setting": "Mus musculus [4]", "result": "Non-toxic"},
      {"measurement": "T/C", "setting": "P388 [6]", "result": 152, "unit": "%"},
      {"measurement": "Activity", "setting": "P388 [7]", "result": -4.1, "unit": "g"},
      {"measurement": "Activity", "setting": "P388 [8]", "result": -3.1, "unit": "g"},
      {"measurement": "T/C", "setting": "P388 [9]", "result": 65, "unit": "%"}
    ]},
    {"smiles": "COc1ccc(-n2c(C)c(COC(C)=O)c(COC(C)=O)c2C)cc1", "values": [
      {"measurement": "Activity", "setting": "Mus musculus [1]", "result": "Non-toxic"},
      {"measurement": "T/C", "setting": "P388 [2]", "result": 157, "unit": "%"},
      {"measurement": "Activity", "setting": "P388 [3]", "result": -3.2, "unit": "g"},
      {"measurement": "Activity", "setting": "Mus musculus [4]", "result": "Non-toxic"},
      {"measurement": "T/C", "setting": "P388 [6]", "result": 95, "unit": "%"},
      {"measurement": "Activity", "setting": "P388 [7]", "result": -3.8, "unit": "g"},
      {"measurement": "Activity", "setting": "P388 [8]", "result": -1.6, "unit": "g"},
      {"measurement": "T/C", "setting": "P388 [9]", "result": 75, "unit": "%"}
    ]},
    {"smiles": "CNC(=O)OCc1c(COC(=O)NC)c(C)n(-c2ccc(F)cc2)c1C", "values": [
      {"measurement": "Activity", "setting": "Mus musculus [1]", "result": "Non-toxic"},
      {"measurement": "T/C", "setting": "P388 [2]", "result": 142, "unit": "%"},
      {"measurement": "Activity", "setting": "P388 [3]", "result": -2.6, "unit": "g"},
      {"measurement": "Activity", "setting": "Mus musculus [4]", "result": "Non-toxic"},
      {"measurement": "Activity", "setting": "Mus musculus [5]", "result": "Non-toxic"},
      {"measurement": "T/C", "setting": "P388 [6]", "result": 155, "unit": "%"},
      {"measurement": "Activity", "setting": "P388 [7]", "result": -2.1, "unit": "g"},
      {"measurement": "Activity", "setting": "P388 [8]", "result": -2.6, "unit": "g"},
      {"measurement": "T/C", "setting": "P388 [9]", "result": 133, "unit": "%"}
    ]},
    {"smiles": "CNC(=O)OCc1c(COC(=O)NC)c(C)n(-c2ccc(C)cc2)c1C", "values": [
      {"measurement": "Activity", "setting": "Mus musculus [1]", "result": "Non-toxic"},
      {"measurement": "T/C", "setting": "P388 [2]", "result": 142, "unit": "%"},
      {"measurement": "Activity", "setting": "P388 [3]", "result": -2.6, "unit": "g"},
      {"measurement": "Activity", "setting": "Mus musculus [4]", "result": "Non-toxic"},
      {"measurement": "Activity", "setting": "Mus musculus [5]", "result": "Non-toxic"},
      {"measurement": "T/C", "setting": "P388 [6]", "result": 136, "unit": "%"},
      {"measurement": "Activity", "setting": "P388 [7]", "result": -2.3, "unit": "g"},
      {"measurement": "Activity", "setting": "P388 [8]", "result": -2.5, "unit": "g"},
      {"measurement": "T/C", "setting": "P388 [9]", "result": 133, "unit": "%"}
    ]},
    {"smiles": "CNC(=O)OCc1c(COC(=O)NC)c(C)n(-c2ccc(Cl)c(Cl)c2)c1C", "values": [
      {"measurement": "Activity", "setting": "Mus musculus [10]", "result": "Non-toxic"},
      {"measurement": "Activity", "setting": "P388 [11]", "result": -2.9, "unit": "g"},
      {"measurement": "Activity", "setting": "P388 [12]", "result": -1.5, "unit": "g"},
      {"measurement": "T/C", "setting": "P388 [13]", "result": 160, "unit": "%"},
      {"measurement": "T/C", "setting": "P388 [14]", "result": 148, "unit": "%"},
      {"measurement": "Activity", "setting": "Mus musculus [15]", "result": "Non-toxic"},
      {"measurement": "Activity", "setting": "P388 [16]", "result": -2.6, "unit": "g"},
      {"measurement": "T/C", "setting": "P388 [17]", "result": 84, "unit": "%"},
      {"measurement": "Activity", "setting": "Mus musculus [18]", "result": "Non-toxic"}
    ]}
  ]
}
